Measured values as given in ChEMBL document CHEMBL2417451, “Synthesis, antimicrobial and cytotoxic activities of some novel thiazole clubbed 1,3,4-oxadiazoles” (Eur J Med Chem, 2013).
≈ marks a conversion by molar mass, not a printed value.

Assays:
Aspergillus niger [1] = assay: Ratio of ketoconazole MIC to compound MIC for Aspergillus niger MTCC 282; assay type: functional
Aspergillus clavatus = assay: Antifungal activity against Aspergillus clavatus MTCC 1323 by conventional broth microdilution method; assay type: functional
Summary of the method: (§1)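 Tube broth microdilution. Compounds were diluted in DMSO from a 2000 μg/mL stock. The primary screen used 500, 250 and 200 μg/mL, and actives were retested at 100, 62.5, 50 and 25 μg/mL. Tubes were incubated overnight. MIC was the lowest concentration with no visible growth (at least 99% inhibition). Clear tubes were subcultured overnight at 37 °C.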

Escherichia coli [2] = assay: Antibacterial activity against Escherichia coli MTCC 443 by conventional broth microdilution method; assay type: functional; summary of the method: as §1
Staphylococcus aureus [3] = assay: Antibacterial activity against Staphylococcus aureus MTCC 96 by conventional broth microdilution method; assay type: functional; summary of the method: as §1
Candida albicans [4] = assay: Antifungal activity against Candida albicans MTCC 227 by conventional broth microdilution method; assay type: functional; summary of the method: as §1
Aspergillus niger [5] = assay: Antifungal activity against Aspergillus niger MTCC 282 by conventional broth microdilution method; assay type: functional; summary of the method: as §1
Pseudomonas aeruginosa [6] = assay: Antibacterial activity against Pseudomonas aeruginosa MTCC 1688 by conventional broth microdilution method; assay type: functional; summary of the method: as §1
HeLa = assay: Cytotoxicity against human HeLa cells after 24 hrs by MTT assay; assay type: cell-based
Summary of the method: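 HeLa cells were grown in MEM with 10% FBS, 1% glutamine and gentamicin under humidified 5% CO2. 1.0 × 10^4 cells were exposed to 1–100 μM compound (0.1% DMSO in medium) for 24 h at 37 °C. MTT at 1 mg/mL was added for 5 h at 37 °C, formazan was dissolved in DMSO, and A540 was read. Run in triplicate; IC50 reported.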

Streptococcus pyogenes [7] = assay: Antibacterial activity against Streptococcus pyogenes MTCC 442 by conventional broth microdilution method; assay type: functional; summary of the method: as §1
Candida albicans [8] = assay: Ratio of ketoconazole MIC to compound MIC for Candida albicans MTCC 227; assay type: functional
Streptococcus pyogenes [9] = assay: Ratio of chloramphenicol MIC to compound MIC for Streptococcus pyogenes MTCC 442; assay type: functional
Pseudomonas aeruginosa [10] = assay: Ratio of chloramphenicol MIC to compound MIC for Pseudomonas aeruginosa MTCC 1688; assay type: functional
Staphylococcus aureus [11] = assay: Ratio of chloramphenicol MIC to compound MIC for Staphylococcus aureus MTCC 96; assay type: functional
Escherichia coli [12] = assay: Ratio of chloramphenicol MIC to compound MIC for Escherichia coli MTCC 443; assay type: functional

SMILES	Ratio (Aspergillus niger [1])	MIC (Aspergillus clavatus) [µg/mL]	MIC (Escherichia coli [2]) [µg/mL]	MIC (Staphylococcus aureus [3]) [µg/mL]	MIC (Candida albicans [4]) [µg/mL]	MIC (Aspergillus niger [5]) [µg/mL]	MIC (Pseudomonas aeruginosa [6]) [µg/mL]	IC50 (HeLa) [µM]	MIC (Streptococcus pyogenes [7]) [µg/mL]	Ratio (Candida albicans [8])	Ratio (Streptococcus pyogenes [9])	Ratio (Pseudomonas aeruginosa [10])	Ratio (Staphylococcus aureus [11])	Ratio (Escherichia coli [12])
COc1ccc(NCn2nc(-c3sc(NC(C)=O)nc3C)oc2=S)cc1	2	62.5 (≈ 160 µM)	500 (≈ 1280 µM)	500 (≈ 1280 µM)	25 (≈ 63.9 µM)	25 (≈ 63.9 µM)	500 (≈ 1280 µM)	98.6	> 1000	2				
CC(=O)Nc1nc(C)c(-c2nn(CNc3ccccc3[N+](=O)[O-])c(=S)o2)s1		500 (≈ 1230 µM)	500 (≈ 1230 µM)	100 (≈ 246 µM)	250 (≈ 615 µM)	500 (≈ 1230 µM)	250 (≈ 615 µM)		250 (≈ 615 µM)					
CC(=O)Nc1nc(C)c(-c2nn(CNc3cccc([N+](=O)[O-])c3)c(=S)o2)s1		250 (≈ 615 µM)	50 (≈ 123 µM)	50 (≈ 123 µM)	500 (≈ 1230 µM)	100 (≈ 246 µM)	50 (≈ 123 µM)	> 100	100 (≈ 246 µM)					
CC(=O)Nc1nc(C)c(-c2nn(CNc3ccc([N+](=O)[O-])cc3)c(=S)o2)s1		100 (≈ 246 µM)	12.5 (≈ 30.8 µM)	25 (≈ 61.5 µM)	500 (≈ 1230 µM)	250 (≈ 615 µM)	12.5 (≈ 30.8 µM)	96.5	25 (≈ 61.5 µM)		2	4	2	4
CC(=O)Nc1nc(C)c(-c2nn(CNc3ccccc3C)c(=S)o2)s1		250 (≈ 666 µM)	250 (≈ 666 µM)	500 (≈ 1330 µM)	500 (≈ 1330 µM)	500 (≈ 1330 µM)	100 (≈ 266 µM)		250 (≈ 666 µM)					
CC(=O)Nc1nc(C)c(-c2nn(CNc3cccc(C)c3)c(=S)o2)s1		500 (≈ 1330 µM)	250 (≈ 666 µM)	500 (≈ 1330 µM)	500 (≈ 1330 µM)	500 (≈ 1330 µM)	500 (≈ 1330 µM)		500 (≈ 1330 µM)					
CC(=O)Nc1nc(C)c(-c2nn(CNc3ccc(C)cc3)c(=S)o2)s1		250 (≈ 666 µM)	500 (≈ 1330 µM)	500 (≈ 1330 µM)	500 (≈ 1330 µM)	250 (≈ 666 µM)	> 1000		> 1000					
CC(=O)Nc1nc(C)c(-c2nn(CNc3ccccc3F)c(=S)o2)s1		500 (≈ 1320 µM)	250 (≈ 659 µM)	250 (≈ 659 µM)	500 (≈ 1320 µM)	> 1000	500 (≈ 1320 µM)		100 (≈ 264 µM)					
CC(=O)Nc1nc(C)c(-c2nn(CNc3cccc(F)c3)c(=S)o2)s1		> 1000	50 (≈ 132 µM)	50 (≈ 132 µM)	500 (≈ 1320 µM)	500 (≈ 1320 µM)	50 (≈ 132 µM)	> 100	100 (≈ 264 µM)					
CC(=O)Nc1nc(C)c(-c2nn(CNc3ccc(F)cc3)c(=S)o2)s1		> 1000	12.5 (≈ 32.9 µM)	12.5 (≈ 32.9 µM)	500 (≈ 1320 µM)	500 (≈ 1320 µM)	12.5 (≈ 32.9 µM)	> 100	25 (≈ 65.9 µM)		2	4	4	4
COc1ccccc1NCn1nc(-c2sc(NC(C)=O)nc2C)oc1=S		250 (≈ 639 µM)	500 (≈ 1280 µM)	500 (≈ 1280 µM)	500 (≈ 1280 µM)	250 (≈ 639 µM)	250 (≈ 639 µM)		> 1000					
COc1cccc(NCn2nc(-c3sc(NC(C)=O)nc3C)oc2=S)c1		500 (≈ 1280 µM)	500 (≈ 1280 µM)	> 1000	250 (≈ 639 µM)	100 (≈ 255 µM)	500 (≈ 1280 µM)		500 (≈ 1280 µM)					
O=C(N[C@H](CO)[C@H](O)c1ccc([N+](=O)[O-])cc1)C(Cl)Cl [CHLORAMPHENICOL]			50 (≈ 155 µM)	50 (≈ 155 µM)			50 (≈ 155 µM)		50 (≈ 155 µM)					
CC(=O)N1CCN(c2ccc(OCC3COC(Cn4ccnc4)(c4ccc(Cl)cc4Cl)O3)cc2)CC1 (stereo unspecified) [KETOCONAZOLE]		50 (≈ 94.1 µM)			50 (≈ 94.1 µM)	50 (≈ 94.1 µM)								
